According to ChEMBL document CHEMBL1139506, “Effect on K(ATP) channel activation properties and tissue selectivity of the nature of the substituent in the 7- and the 3-position of 4H-1,2,4-benzothiadiazine 1,1-dioxides” (J Med Chem, 2005):

Legend:
Rattus norvegicus [1] = species: Rattus norvegicus; assay: Concentration required for relaxation of the 30 mM KCl-induced contraction of rat aortic rings (n=4); type: functional; details: Aorta, read-out: ED50 (the source's name)
In short: (§1)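 Endothelium-denuded transverse aortic rings (3-4 mm) from fed Wistar rats (180-200 g); isometric tension by force transducer. After 60 min equilibration, contracted with 30 mM KCl; at stable tension, drug added cumulatively until maximal relaxation or up to 0.3 mM. Relaxation expressed as % of KCl contraction; ED50 (50% inhibition of KCl plateau) from dose curves; mean ± SEM (n).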

Rattus norvegicus [2] = species: Rattus norvegicus; assay: Effect on insulin secretion from rat pancreatic islets at 10 uM concentration (n=12); type: functional
In short: (§2)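 Islets isolated by collagenase from fed Wistar rats (180-220 g); groups of 10 preincubated 30 min, 37 °C, in bicarbonate salt medium with 2.8 mM glucose, 0.5% dialyzed albumin, O2/CO2 95:5. Then incubated 90 min, 37 °C, with 16.7 mM glucose plus drug. Insulin measured by radioimmunoassay against rat insulin standard; expressed as % of drug-free 16.7 mM glucose control; mean ± SEM (n).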

Rattus norvegicus [3] = species: Rattus norvegicus; assay: Effect on insulin secretion from rat pancreatic islets at 1 uM concentration (n=23); type: functional; in short: as §2
Rattus norvegicus [4] = species: Rattus norvegicus; assay: Effect on insulin secretion from rat pancreatic islets at 10 uM concentration (n=15); type: functional; in short: as §2
Rattus norvegicus [5] = species: Rattus norvegicus; assay: Effect on insulin secretion from rat pancreatic islets at 10 uM concentration (n=16); type: functional; in short: as §2
Rattus norvegicus [6] = species: Rattus norvegicus; assay: Effect on insulin secretion from rat pancreatic islets at 10 uM concentration (n=14); type: functional; in short: as §2
Rattus norvegicus [7] = species: Rattus norvegicus; assay: Effect on insulin secretion from rat pancreatic islets at 50 uM concentration (n=21); type: functional; in short: as §2
Rattus norvegicus [8] = species: Rattus norvegicus; assay: Concentration giving 50% relaxation of the 30 mM KCl-induced contraction of rat aortic rings (n=8); type: functional, Aorta; details: Rattus norvegicus, Aorta; read-out: ED50 (the source's name); in short: as §1
Rattus norvegicus [9] = species: Rattus norvegicus; assay: Effect on insulin secretion from rat pancreatic islets at 10 uM concentration (n=22); type: functional; in short: as §2
Rattus norvegicus [10] = species: Rattus norvegicus; assay: Effect on insulin secretion from rat pancreatic islets at 50 uM concentration (n=20); type: functional; in short: as §2
Rattus norvegicus [11] = species: Rattus norvegicus; assay: ED50/IC50 ratio was determined; type: functional
Rattus norvegicus [12] = species: Rattus norvegicus; assay: Concentration required for 50% inhibition of insulin release in rat pancreatic B-cells; type: functional, cell-based
Rattus norvegicus [13] = species: Rattus norvegicus; assay: Effect on insulin secretion from rat pancreatic islets at 10 uM concentration (n=24); type: functional; in short: as §2
Rattus norvegicus [14] = species: Rattus norvegicus; assay: Effect on insulin secretion from rat pancreatic islets at 50 uM concentration (n=11); type: functional; in short: as §2
Rattus norvegicus [15] = species: Rattus norvegicus; assay: Effect on insulin secretion from rat pancreatic islets at 10 uM concentration (n=21); type: functional; in short: as §2
Rattus norvegicus [16] = species: Rattus norvegicus; assay: Effect on insulin secretion from rat pancreatic islets at 1 uM concentration (n=16); type: functional; in short: as §2
Rattus norvegicus [17] = species: Rattus norvegicus; assay: Effect on insulin secretion from rat pancreatic islets at 50 uM concentration (n=15); type: functional; in short: as §2
[18] = Ionization constant was determined; type: physicochemical
In short: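 Ionization constant found by UV spectroscopy in aqueous buffers spanning pH 5 to 12; pKa calculated with the Debye-Hückel equation at the absorbance maximum of the basic form.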

Rattus norvegicus [19] = species: Rattus norvegicus; assay: Effect on insulin secretion from rat pancreatic islets at 50 uM concentration (n=16); type: functional; in short: as §2
Rattus norvegicus [20] = species: Rattus norvegicus; assay: Effect on insulin secretion from rat pancreatic islets at 10 uM concentration (n=37); type: functional
Rattus norvegicus [21] = species: Rattus norvegicus; assay: Effect on insulin secretion from rat pancreatic islets at 50 uM concentration (n=14); type: functional; in short: as §2
Rattus norvegicus [22] = species: Rattus norvegicus; assay: Concentration giving 50% relaxation of the 30 mM KCl-induced contraction of rat aortic rings (n=6); type: functional; details: Aorta, read-out: ED50 (the source's name); in short: as §1
Rattus norvegicus [23] = species: Rattus norvegicus; assay: Effect on insulin secretion from rat pancreatic islets at 50 uM concentration (n=12); type: functional; in short: as §2
Rattus norvegicus [24] = species: Rattus norvegicus; assay: Effect on insulin secretion from rat pancreatic islets at 1 uM concentration (n=14); type: functional; in short: as §2
Rattus norvegicus [25] = species: Rattus norvegicus; assay: Concentration required for relaxation of the 30 mM KCl-induced contraction of rat aortic rings; Precipitate; type: functional; details: Aorta; in short: as §1
Rattus norvegicus [26] = species: Rattus norvegicus; assay: Effect on insulin secretion from rat pancreatic islets at 10 uM concentration (n=23); type: functional; in short: as §2
Rattus norvegicus [27] = species: Rattus norvegicus; assay: Effect on insulin secretion from rat pancreatic islets at 1 uM concentration (n=15); type: functional; in short: as §2
Rattus norvegicus [28] = species: Rattus norvegicus; assay: Effect on insulin secretion from rat pancreatic islets at 50 uM concentration (n=13); type: functional; in short: as §2

## CCNC1=NS(=O)(=O)c2ccccc2N1
Rattus norvegicus [1]
  EC50: > 300 µM
Rattus norvegicus [2]
  Residual insulin release: 25.8%
Rattus norvegicus [3]
  Residual insulin release: 77.4%

## CC(C)NC1=NS(=O)(=O)c2cc(S(C)(=O)=O)ccc2N1
Rattus norvegicus [1]
  EC50: 127 µM
Rattus norvegicus [4]
  Residual insulin release: 90.5%

## CCCCCc1ccc2c(c1)S(=O)(=O)NC(NCC)=N2
Rattus norvegicus [1]
  EC50: 6.6 µM
Rattus norvegicus [5]
  Residual insulin release: 104%

## CCOc1ccc2c(c1)S(=O)(=O)NC(NC(C)C)=N2
Rattus norvegicus [1]
  EC50: 233 µM
Rattus norvegicus [6]
  Residual insulin release: 65.9%

## CCNC1=NS(=O)(=O)c2cc(S(C)(=O)=O)ccc2N1
Rattus norvegicus [1]
  EC50: > 300 µM
Rattus norvegicus [5]
  Residual insulin release: 91.6%

## N#Cc1ccc2c(c1)S(=O)(=O)N=C(NC1CCC1)N2
Rattus norvegicus [1]
  EC50: 57.9 µM
Rattus norvegicus [4]
  Residual insulin release: 102.6%
Rattus norvegicus [7]
  Residual insulin release: 54.3%

## COC(=O)c1ccc2c(c1)S(=O)(=O)NC(NC(C)C)=N2
Rattus norvegicus [8]
  EC50: > 200 µM
Rattus norvegicus [9]
  Residual insulin release: 95.7%
Rattus norvegicus [10]
  Residual insulin release: 94.3%

## Cc1ccc2c(c1)S(=O)(=O)NC(NC1CCC1)=N2
Rattus norvegicus [11]
  Ratio: 10
Rattus norvegicus [1]
  EC50: 58.4 µM
Rattus norvegicus [12]
  IC50: 5.6 µM
Rattus norvegicus [13]
  Residual insulin release: 19.7%
Rattus norvegicus [14]
  Residual insulin release: 3.7%
Rattus norvegicus [3]
  Residual insulin release: 99.5%

## CCCNC1=NS(=O)(=O)c2ccccc2N1
Rattus norvegicus [1]
  EC50: > 300 µM
Rattus norvegicus [15]
  Residual insulin release: 54.2%
Rattus norvegicus [16]
  Residual insulin release: 93.8%

## CCC(C)NC1=NS(=O)(=O)c2cc(S(C)(=O)=O)ccc2N1 (configuration not stated)
Rattus norvegicus [1]
  EC50: 126 µM
Rattus norvegicus [5]
  Residual insulin release: 97.2%

## CCCNC1=NS(=O)(=O)c2cc(C(=O)O)ccc2N1
Rattus norvegicus [1]
  EC50: > 300 µM
Rattus norvegicus [4]
  Residual insulin release: 97.6%
Rattus norvegicus [17]
  Residual insulin release: 95.3%

## CC(=O)Nc1ccc2c(c1)S(=O)(=O)N=C(NC(C)C)N2
[18]
  pKa: 9.8
Rattus norvegicus [1]
  EC50: > 300 µM
Rattus norvegicus [19]
  Residual insulin release: 89.3%

## CC(C)NC1=NS(=O)(=O)c2cc([N+](=O)[O-])ccc2N1
[18]
  pKa: 7.91
Rattus norvegicus [1]
  EC50: 23.1 µM
Rattus norvegicus [20]
  Residual insulin release: 64%
Rattus norvegicus [21]
  Residual insulin release: 4.8%

## COc1ccc2c(c1)S(=O)(=O)NC(NC1CCC1)=N2
Rattus norvegicus [11]
  Ratio: 72
Rattus norvegicus [22]
  EC50: 157 µM
Rattus norvegicus [12]
  IC50: 2.2 µM
Rattus norvegicus [4]
  Residual insulin release: 14.1%
Rattus norvegicus [23]
  Residual insulin release: 4%
Rattus norvegicus [24]
  Residual insulin release: 71.3%

## CCC(C)NC1=NS(=O)(=O)c2cc(C(F)(F)F)ccc2N1 (configuration not stated)
Rattus norvegicus [1]
  EC50: 8.9 µM
Rattus norvegicus [9]
  Residual insulin release: 76.1%
Rattus norvegicus [17]
  Residual insulin release: 28.6%

## O=S1(=O)N=C(NC2CCC2)Nc2ccccc21
Rattus norvegicus [25]
  ED50: Insoluble
Rattus norvegicus [6]
  Residual insulin release: 29.8%
Rattus norvegicus [16]
  Residual insulin release: 79.9%

## CC(C)NC1=NS(=O)(=O)c2cc(C(N)=O)ccc2N1
Rattus norvegicus [1]
  EC50: 175 µM
Rattus norvegicus [26]
  Residual insulin release: 76.6%

## CC(C)NC1=NS(=O)(=O)c2ccccc2N1
[18]
  pKa: 9.98
Rattus norvegicus [11]
  Ratio: >79
Rattus norvegicus [1]
  EC50: > 300 µM
Rattus norvegicus [12]
  IC50: 3.8 µM
Rattus norvegicus [5]
  Residual insulin release: 34.9%
Rattus norvegicus [27]
  Residual insulin release: 73.7%

## CCNC1=NS(=O)(=O)c2cc(OCC)ccc2N1
Rattus norvegicus [1]
  EC50: 162 µM
Rattus norvegicus [13]
  Residual insulin release: 75%

## CCNC1=NS(=O)(=O)c2cc(C)ccc2N1
Rattus norvegicus [11]
  Ratio: 84
Rattus norvegicus [22]
  EC50: 210 µM
Rattus norvegicus [12]
  IC50: 2.5 µM
Rattus norvegicus [2]
  Residual insulin release: 8.6%
Rattus norvegicus [3]
  Residual insulin release: 83.8%

## O=[N+]([O-])c1ccc2c(c1)S(=O)(=O)NC(NC1CCC1)=N2
Rattus norvegicus [1]
  EC50: 13.8 µM
Rattus norvegicus [28]
  Residual insulin release: 59.6%
